According to publication PMC5710753 (Biochemical pharmacology, 2017):
Read-outs that look alike come from different tables or passages of the source. Blank lines part the entries; values can stand above or below the compound they belong to.

Assays:
[1] = target: T1, OXE receptor (Homo sapiens, UniProt Q8TDS5); details: S230 vs R230; cited from earlier work
[2] = type: in vivo, cynomolgus monkeys; details: for time of maximal plasma level: after S230 30 mg/kg oral gavage
How it was run: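 Three monkeys were gavaged with 30 mg/kg (4.4 mL/kg) of an ethanol stock diluted into 10 volumes of 20 mM NaHCO3. Heparinized blood was taken predose and at 1–24 h, and plasma was stored at −80 °C. Plasma was treated with MeOH and an indole internal standard, then C18 solid-phase extracted. Quantitation used RP-HPLC-UV (60–80% MeOH, 0.02% HOAc) by peak-area ratio to the internal standard, with identities confirmed by LC-MS/MS.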

[3] = oral racemic 230; cited from earlier work
[4] = tested on: OXE receptor; details: feline; cited from earlier work
[5] = tested on: OXE receptor; details: cited from earlier work
[6] = monkey liver microsomes + NADPH; cited from earlier work
[7] = Incubation with plasma or intact leukocytes; type: in vitro ADME
[8] = target: T1, OXE receptor; test: Inhibition of 5-oxo-ETE-induced calcium mobilization in human neutrophils; type: cell-based
How it was run: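 Neutrophils isolated by dextran sedimentation and Ficoll-Paque centrifugation, loaded with indo-1 AM and held in a cuvette at 37 °C. Once baseline fluorescence was stable, the test compound was added, then 10 nM 5-oxo-ETE 2 min later, then digitonin (0.1% final) 1 min after that. Calcium response was read by spectrofluorometry.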

T1 sequence (Q8TDS5 whole entry): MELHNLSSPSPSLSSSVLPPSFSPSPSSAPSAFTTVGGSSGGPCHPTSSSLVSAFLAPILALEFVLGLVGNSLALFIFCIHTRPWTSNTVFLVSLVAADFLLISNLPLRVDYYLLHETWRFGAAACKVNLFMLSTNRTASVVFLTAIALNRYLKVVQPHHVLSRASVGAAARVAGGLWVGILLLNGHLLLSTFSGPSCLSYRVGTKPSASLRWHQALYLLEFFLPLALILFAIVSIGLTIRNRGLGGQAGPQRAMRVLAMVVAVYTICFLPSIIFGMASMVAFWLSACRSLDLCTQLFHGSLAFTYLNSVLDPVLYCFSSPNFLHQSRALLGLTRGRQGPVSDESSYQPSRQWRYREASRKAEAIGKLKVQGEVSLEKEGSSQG

plasma concentration ([2]; 8 h after S230 30 mg/kg oral): greater than 1.5 μM
maximal plasma concentration ([2]; S230 30 mg/kg oral gavage, at 1 h): 32 µM
time of maximal plasma level [2]: ≤ 1 h
plasma level as % of maximal concentration ([2]; by 4 h after S230 30 mg/kg oral): about 11%
plasma level as % of maximal concentration ([2]; by 8 h after S230 30 mg/kg oral): 5%
Compound: CCCCCCc1c(C(=O)C[C@H](C)CC(=O)O)c2cc(Cl)ccc2n1C [S230, (S)-5-(5-chloro-2-hexyl-1-methyl-1H-indol-3-yl)-3-methyl-5-oxopentanoate]
potency relative to the R-enantiomer (R230) [1]: over 400 times

formation of α-hydroxylation products [7]: Neither did we detect such products
Compound: CCCCCCc1c(C(=O)CC(C)CC(=O)O)c2cc(Cl)ccc2n1C (stereo not shown) [compound 230, 5-(5-chloro-2-hexyl-1-methyl-1H-indol-3-yl)-3-methyl-5-oxopentanoate]
maximal plasma concentration [3]: 87 µM
antagonist activity in cats [4]: only a weak antagonist
antagonist activity in vitro in monkeys [5]: potent OXE receptor antagonist
formation of α-OH-230 [6]: did not detect α-OH-230

IC50 [8]: > 10000 nM
peak area relative to the area of metabolite e ([2]; all time points, plasma after S230 30 mg/kg oral, RP-HPLC): about 3%
Compound: CCCCC[C@@H](O)c1c(C(=O)C[C@H](C)CC(=O)O)c2cc(Cl)ccc2n1C [x2, (S)-5-(5-chloro-2-((R)-1-hydroxyhexyl)-1-methyl-1H-indol-3-yl)-3-methyl-5-oxopentanoic acid]

IC50 [8]: 1600 ± 300 nM
Tmax ([2]; female, cynomolgus monkey, plasma, po, 30 mg/kg): ≤ 1 h
Compound: CCCCC[C@H](O)c1c(C(=O)C[C@H](C)CC(=O)O)c2cc(Cl)ccc2n1C [y1, (S)-5-(5-chloro-2-((S)-1-hydroxyhexyl)-1-methyl-1H-indol-3-yl)-3-methyl-5-oxopentanoic acid]

time of maximal plasma level [2]: ≤ 4 h
Compound: CC(O)CCCCc1c(C(=O)C[C@H](C)CC(=O)O)c2cc(Cl)ccc2n1C (stereo partly drawn) [ω2-OH-S230, (3S)-5-(5-chloro-2-(5-hydroxyhexyl)-1-methyl-1H-indol-3-yl)-3-methyl-5-oxopentanoate]
